Results: PubChem BioAssay AID2052 (NMMLSC, 2009)
About 220 (0.067%) of roughly 330,000 compounds were called active.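 How the source made its calls: active means response, share of CD8 T cells binding vesicles, and their 90th percentile fluorescence all below set limits (cut at about 80% in these data, passing the limit was not always enough); inactive means the rest, inconclusive results apart.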 This excerpt belongs to a sample that is enriched for actives.

Test: modulators of CD8 T cell-vesicle binding, primary screen, mouse 2C CD8+ T cells, flow cytometry (AID 2052);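 on double positive events: binding gate set so that unloaded-vesicle control wells show 10% double positive cells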;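 on response (vesicle binding): values below 100% mean blocked vesicle binding to the CD8+ T cells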
Conditions: 2C CD8+ T cell-vesicle binding, at 7 µM, stronger effect = lower value; double positive events: measured here: CD8+ vesicle-bound cell fraction
Method in brief: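 incubation = binding step 1.5 h, 37 °C, antibody labelling 20 min, ice | test system = 2C mouse CD8+ T cells | read-out basis = percent CD8+ FL2 mean versus row control | controls = Peptide-free naked vesicles (low) and QL9 vesicles with 0.7% DMSO vehicle (high) | detection = flow cytometry of vesicle-bound cells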

| SMILES | double positive events [%] | response (vesicle binding) |
| --- | --- | --- |
| CN1C(=O)/C(=C/C=C2\SCCN2C)OC1=S | 25.3 | 177% (inactive) |
| CN1C(C(=O)NCC2CC2)CC2Cn3c(nc4ccccc43)C21 (stereo unspecified) | 12.7 | 473% (inactive) |
| CC1(C)CC(CNCCC(c2ccc(F)cc2)c2ccco2)CCO1 (stereo unspecified) | 39.3 | 172% (inactive) |
| O=C(CC1Oc2ccccc2NC1=O)NCCCN1CCN(Cc2ccccc2)CC1 (stereo unspecified) | 40.4 | 363% (inactive) |
| C/C(=N\N(C)C)c1ccc(OCCOc2ccc([N+](=O)[O-])cc2)cc1 | 36.6 | 389% (inactive) |
| Cc1noc(C)c1CSc1nnc2ccc3ccccc3n12 | 43.2 | 196% (inactive) |
| O=C(c1ccco1)N1CCN(CCOc2ccccc2)CC1 | 23.1 | 301% (inactive) |
| CCCCCN(C(=O)NC(=O)Nc1cccc(C)c1C)S(C)(=O)=O | 28.6 | 413% (inactive) |
| CC1CCc2sc(C(=O)NCC(c3ccco3)N3CCCCC3)cc2C1 (stereo unspecified) | 29.9 | 209% (inactive) |
| Cc1ccc(OCC(=O)Nc2ccc(C(=O)O)cc2NC(=O)COc2ccc(C)c(C)c2)cc1C | 35.6 | 196% (inactive) |
| Cc1ccc(C(=O)Nc2ccc(C)c(S(=O)(=O)N(C)C)c2)s1 | 45.5 | 218% (inactive) |
| O=C(CN1CCN(C2CCCCC2)CC1)Nc1ccccc1N1CCCCC1 | 6.3 | 0% (active) |
| CC(/C=C/C1(O)C(C)CC(=O)CC1(C)C)OC1OC(CO)C(O)C(O)C1O (stereo unspecified) | 38.7 | 185% (inactive) |
| COCCn1nnnc1C(c1cc2ccc(OC)cc2[nH]c1=O)N1CCc2ccccc2C1 (stereo unspecified) | 16.7 | 0% (active) |
| CN(C)S(=O)(=O)c1cccc(NC(=O)COc2ccc3ccccc3c2)c1 | 30.4 | 566% (inactive) |
| COc1cc(OC)c(-n2cc(-c3ccc(Cl)cc3)[nH]c2=O)cc1Cl | 39.5 | 546% (inactive) |
| O=C(Nc1ccc(N2CCCCC2)cc1)c1cc(S(=O)(=O)N2CCOCC2)ccc1F | 40.6 | 316% (inactive) |
| C/C=C/c1ccc(OCC(=O)NNC(=O)CN(C)S(=O)(=O)c2ccc(C)cc2)c(OC)c1 | 47.4 | 180% (inactive) |
| COCc1cc(C)n(CC(=O)NCC2CCCO2)c(=O)c1C#N (stereo unspecified) | 19.7 | 237% (inactive) |
| CC(=O)c1cc(-c2ccccc2)n(CCC(=O)NC2CCCCCC2)c1C | 47.9 | 183% (inactive) |
| CS(=O)(=O)c1ccc(C(=O)NNC(=O)c2cccs2)cc1 | 52.2 | 322% (inactive) |

| SMILES | double positive events [%] | response (vesicle binding) |
| --- | --- | --- |
| COC(=O)NNC(=O)C1CCC(C)CC1 (stereo unspecified) | 13.1 | 199% (inactive) |
| Cc1ccc(C)c2[nH]c(=O)c(CCNC(=O)CC(C)C)cc12 | 38.5 | 832% (inactive) |
| CS(=O)(=O)N(CC(=O)Nc1ccc(F)cc1F)c1cccc([N+](=O)[O-])c1 | 31.4 | 763% (inactive) |
| O=C1C=C(NCCNc2c(F)c(F)c(CO)c(F)c2F)CCC1 | 42.6 | 169% (inactive) |
| CC(=O)Nc1nc2c(s1)C(=O)NCC(C)(C)C2 | 50.4 | 439% (inactive) |
| Cn1nc(C(F)(F)F)c2cc(NC(=O)OCC(C)(C)C)sc21 | 43.1 | 197% (inactive) |
| COc1ccc(/C=C(/NC(=O)c2ccccc2)C(=O)Nc2cccc(C(=O)O)c2)cc1 | 39.2 | 259% (inactive) |
| Cc1c(NC(=S)Nc2ccccc2)c(=O)n(-c2ccccc2)n1C | 28 | 297% (inactive) |
| Cc1oc2c(F)c(F)c(F)c(F)c2c1S(=O)(=O)Nc1cccc(C(F)(F)F)c1 | 13.2 | 170% (inactive) |
| CCn1cc(C(=O)N2CC=C(c3ccccc3)CC2)c(=O)c2ccc(C)nc21 | 1.9 | 79.1% (inactive) |
| CC(NC(=S)Nc1ccccc1)C1COc2ccccc2O1 (stereo unspecified) | 63 | 843% (inactive) |
| CC(Oc1ccc(Br)cc1)C(=O)NCC(c1ccco1)N1CCCCC1 (stereo unspecified) | 51.4 | 336% (inactive) |
| COc1ccc(C2c3[nH]c4ccccc4c3C[C@H]3C(=O)N(CC(C)C)CC(=O)N23)c(OC)c1 (stereo partly specified) | 23.9 | 1350% (inactive) |
| CCOc1ccc(CCNC(=O)COC(=O)C2CCN(c3ccc(C(F)(F)F)cn3)CC2)cc1OCC | 38.6 | 818% (inactive) |
| COc1ccc(N2CC(C)Cn3c2nc2c3c(=O)n(Cc3ccccc3F)c(=O)n2C)c(OC)c1 (stereo unspecified) | 27.6 | 423% (inactive) |
| CC(C)OP(=O)(OC(C)C)C(Nc1ccccc1)c1cccc([N+](=O)[O-])c1 (stereo unspecified) | 20.7 | 684% (inactive) |
| CCc1ccc(NC(=O)C(=O)N/N=C(\C)CC(=O)NCCOC)cc1 | 23.6 | 154% (inactive) |
| COc1ccc(CNc2nnnn2C)cc1 | 4 | 0% (active) |
| O=C(O)c1ccccc1-c1ccccc1C(=O)NCCc1ccccc1 | 29.9 | 437% (inactive) |
| CO/N=C/c1ccc(N2CCN(C(=O)c3cccc(Cl)c3)CC2)c([N+](=O)[O-])c1 | 24.8 | 143% (inactive) |
| CN(CC(=O)NCCc1ccc(S(N)(=O)=O)cc1)CC(=O)Nc1ccc(Cl)cc1 | 39.4 | 1090% (inactive) |

| SMILES | double positive events [%] | response (vesicle binding) |
| --- | --- | --- |
| Cc1nn(Cc2ccc(C(=O)N3N=C(C(F)F)CC3(O)C(F)F)cc2)c(C)c1[N+](=O)[O-] (stereo unspecified) | 36.3 | 446% (inactive) |
| CC(C)c1ccc(N(C(=O)c2ccco2)C(C(=O)NC2CCCC2)c2cccnc2)cc1 (stereo unspecified) | 19.1 | 176% (inactive) |
| CCN1CCN(C(=O)c2cc3cc4ccc(OC)cc4nc3s2)CC1 | 24.6 | 601% (inactive) |
| O=C(Nc1cccn(Cc2c(Cl)cccc2Cl)c1=O)c1ccc(Cl)cc1 | 24.7 | 379% (inactive) |
| Cc1ccc(S(=O)(=O)NCCC(=O)NC2CCN(Cc3ccccc3)CC2)cc1 | 42.6 | 256% (inactive) |
| COc1ccccc1OCCn1c(SCC(N)=O)nc2ccccc21 | 16 | 348% (inactive) |
| Cc1ccccc1NC(=O)Nc1ccccc1N1CCCCC1 | 27.3 | 308% (inactive) |
| CCOC(=O)C1CCN(C(=O)C2(NC(=O)Nc3cccc(F)c3)CCCCC2)CC1 | 36.4 | 360% (inactive) |
| COc1ccc(C(=O)NCc2ccc(C)cc2)cc1S(=O)(=O)N1CCCC1 | 47.1 | 276% (inactive) |
| CCCCn1c(N)c(N2CCOCC2)c(=O)n(CC(=O)NCCc2ccccc2)c1=O | 52.1 | 370% (inactive) |
| O=C1CC(Sc2ncn[nH]2)C(=O)N1c1ccccc1 (stereo unspecified) | 46.5 | 391% (inactive) |
| CCN1CCN(C(=O)C2CCN(S(=O)(=O)c3cc(Cl)ccc3Cl)CC2)CC1 | 29.3 | 223% (inactive) |
| CC(=O)Nc1ccc(S(=O)(=O)Oc2ccc(Br)cc2C(=S)N2CCOCC2)cc1 | 35.8 | 429% (inactive) |
| CC1CC(C)(C)n2c(O)c(N=NC(N)=S)c3cccc1c32 (stereo unspecified) | 21.4 | 405% (inactive) |
| Cc1cc(C)cc(NC(=O)NC2CCN(CC(=O)Nc3cccc(Cl)c3C)CC2)c1 | 43.5 | 437% (inactive) |
| CCCC(CCC(=O)OC)(C(=O)OCC)c1csc(N)n1 (stereo unspecified) | 19.7 | 485% (inactive) |
| O=C(COC(=O)Cc1c[nH]c2ccccc12)NCCc1ccccc1 | 19.5 | 241% (inactive) |
| CC1(C)C[C@H]2C3=CCC4[C@@]5(C)CC[C@H](O)[C@](C)(CO)C5CC[C@@]4(C)[C@]3(C)C[C@@H](O)[C@@]2(CO)[C@@H](O)[C@@H]1O (stereo partly specified) | 14.8 | 534% (inactive) |
| CCOC(=O)C(=CNNc1ccsc1C(=O)OC)C(=O)OCC | 17.6 | 541% (inactive) |
| CCC(CC)C(=O)Nc1cc(C(=O)OC)cc(C(=O)OC)c1 | 23.6 | 410% (inactive) |
| O=C(NCc1ccc2c(c1)OCO2)c1ccc(Cl)s1 | 0 | 0% (active) |

| SMILES | double positive events [%] | response (vesicle binding) |
| --- | --- | --- |
| CN(C)/C=C(/C(=O)c1ccc(Cl)cc1)S(=O)(=O)c1ccccc1 | 37.1 | 209% (inactive) |
| CCOC(=O)N1CCN(S(=O)(=O)c2ccc3c(c2)C(C)C(=O)N3)CC1 (stereo unspecified) | 29.9 | 289% (inactive) |
| CCc1cc(CNC(=O)CC2C(=O)NCCN2Cc2ccccc2C(F)(F)F)on1 (stereo unspecified) | 21.1 | 297% (inactive) |
| Cc1nc([N+](=O)[O-])c(NCCCO)n1Cc1ccccc1 | 19.6 | 72.9% (inactive) |
| COCCN1C2=C(COC(C)(C)C2)C(=S)NC1c1ccccc1 (stereo unspecified) | 26.4 | 676% (inactive) |
| O=C(COc1ccccc1)Nc1ccc(N2CCN(C(=O)c3cccs3)CC2)cc1 | 4.1 | 606% (inactive) |
| CC1(C)C2CC=C(/C=N/NC(=O)C3CC3)C1C2 (stereo unspecified) | 55.1 | 548% (inactive) |
| Cc1cc(C)n2nc(C(=O)OCC(=O)N(C)CC(=O)Nc3ccc(F)cc3)nc2n1 | 43 | 342% (inactive) |
| C=CC[C@@H](CC(=O)N[C@@H](CO)Cc1ccccc1)C(=O)NCCOC(=O)[C@@H](CC=C)CC(=O)OC(C)(C)C | 13.7 | 321% (inactive) |
| COc1ccc(/C=C2\N=C3CCCN3C2=O)cc1 | 16.6 | 231% (inactive) |
| Cc1c(NC(=S)NC(=O)CCc2ccccc2)c(=O)n(-c2ccccc2)n1C | 1.1 | 17.6% (active) |
| COc1cc(NC(=S)NNC(=O)CC(C)C)c(OC)cc1Cl | 66.1 | 458% (inactive) |
| Cc1cc(C)c(NC(=O)CSc2nc3ccncc3[nH]2)c(C)c1 | 24.7 | 968% (inactive) |
| CC(Oc1ccccc1)C(=O)Nc1c2c(nn1-c1ccccc1)CS(=O)C2 (stereo unspecified) | 7.9 | 237% (inactive) |
| CCOc1ccc2[nH]c(=O)c(C(c3nnnn3CCOC)N3CCOCC3)cc2c1 (stereo unspecified) | 11.4 | 261% (inactive) |
| CC(=O)Nc1ccc(NC(=O)CSC2=NS(=O)(=O)c3ccccc3N2)cc1 | 46.2 | 285% (inactive) |
| CCCn1cc(S(=O)(=O)c2ccc(C)cc2)c(=O)c2cc(OCC)ccc21 | 38.4 | 435% (inactive) |
| CN(c1ccccc1)S(=O)(=O)c1cccc(NC(=O)Cc2ccc(Cl)cc2)c1 | 40.2 | 419% (inactive) |
| CN(CCc1cnn(C)c1)Cc1cn(C)nc1-c1ccccc1F | 31.2 | 291% (inactive) |
| COc1cccc(NC(=O)COc2cc(C)cc3oc(=O)cc(C)c23)c1 | 34.7 | 510% (inactive) |
